We go through five molecules from ChEMBL document CHEMBL5214904, “Design, Synthesis, and Biological Evaluation of Boron-Containing Macrocyclic Polyamines and Their Zinc(II) Complexes for Boron Neutron Capture Therapy” (J Med Chem, 2021).

Where only a bound is given, the exact number is not on record here.

Data set [1] deals with Calf thymus DNA. The data set is described as follows: Binding affinity to calf thymus DNA assessed as stabilization by measuring change in melting temperature at ratio of 0.1 by UV/vis spectrophotometric. It counts as nucleic-acid assay. The conditions noted are these: Bos taurus.
Data set [2] concerns Calf thymus DNA. The data set is described as follows: Binding affinity to calf thymus DNA assessed as stabilization by measuring change in melting temperature at ratio of 0.2 by UV/vis spectrophotometric. It counts as nucleic-acid assay. The conditions noted are these: Bos taurus.
Data set [3] is described as follows: Drug uptake in human HeLa S3 cells assessed as increase in intracellular boron concentration measured per cell at 30 uM measured after 24 hrs by ICP-MS analysis. Type of data set: ADME, cell-based. Particulars: hela s3, 24 h; call rule not given here. The essentials:
(§1)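 Cells seeded at 5 × 10^5/well and grown overnight at 37 °C, 5% CO2, normoxic. A549 in DMEM/10% FBS; HeLa S3 in MEM/10% FBS. Exposed to 30 μM compound for 24 h. Cells washed with PBS ×3 and digested in 60% HNO3 for 24 h at room temperature, then diluted, centrifuged and filtered. Total boron (10B+11B) measured by ICP-MS and normalized per cell from hemocytometer counts of a parallel well. Mean ± SD of triplicates.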

Data set [4] in a line: Drug uptake in human A549 cells assessed as increase in intracellular boron concentration measured per cell at 30 uM measured after 24 hrs by ICP-MS analysis. It counts as ADME, cell-based. Particulars: a549, 24 h. The essentials:
as §1

Data set [5] has as its system Calf thymus DNA. The data set is described as follows: Binding affinity to calf thymus DNA assessed as stabilization by measuring change in melting temperature at ratio of 1 by UV/vis spectrophotometric. It counts as nucleic-acid assay. The conditions noted are these: Bos taurus.
In data set [6] the test system is Calf thymus DNA. In words: Binding affinity to calf thymus DNA assessed as stabilization by measuring change in melting temperature at ratio of 5 by UV/vis spectrophotometric. It counts as nucleic-acid assay. Particulars: Bos taurus.
Data set [7] is described as follows: Drug uptake in human A549 cells assessed as increase in intracellular boron atoms at 30 uM measured after 24 hrs by ICP-MS analysis. It counts as ADME, cell-based. Particulars: a549, 24 h. Summed up: as §1

Take `NCCCCNCCCN`: the ΔTm (usually the change in melting temperature against a reference sample) in the data set with Calf thymus DNA [1] was determined as 7 °C; with Calf thymus DNA [2] it was 12 °C.

With `c1cc(B2OC3(CCCCC3)C3(CCCCC3)O2)ccc1CN1CCNCCNCCNCCNCC1`, the values for the Drug uptake in data set [3] and in data set [4] were > 2.5 fmol and “Active”, respectively. Further, the ΔTm in the data set with Calf thymus DNA [5] came out at 3 °C; in the data set on Calf thymus DNA [6], 8 °C.

Regarding `c1cc(CN2CCNCCNCCNCC2)cc(B2OC3(CCCCC3)C3(CCCCC3)O2)c1`, the Drug uptake entry in data set [4] is listed as “Active”. Further, the shift in melting temperature (ΔTm) came to 1 °C in the data set on Calf thymus DNA [5] and 6 °C in the data set on Calf thymus DNA [6].

Regarding `c1cc(CN2CCNCCNCC2)cc(B2OC3(CCCCC3)C3(CCCCC3)O2)c1`, the Drug uptake result in data set [7] and in data set [4] was “Active” each time.

Consider `c1cc(B2OC3(CCCCC3)C3(CCCCC3)O2)ccc1CN1CCNCCNCC1`, for which the Drug uptake result in data set [7] is “Active”.
